Laboratory results reported in ChEMBL document CHEMBL5661986, “Discovery of the SMYD3 Inhibitor BAY-6035 Using Thermal Shift Assay (TSA)-Based High-Throughput Screening” (SLAS Discov, 2021).
Converted amounts (≈) assume the structure as drawn. The source made the active and inactive calls. No cut-off for these calls is given here.

Key:
[1] = Kinetic solubility of the compound at pH 6.5; format: physicochemical; settings: buffer, read-out: Kinetic_solubility
[2] = molecular target: T1, Histone-lysine N-methyltransferase SMYD3 (Homo sapiens, UniProt Q9H7B4); test: Binding affinity to recombinant human SMYD3 expressed in Escherichia coli assessed as dissociation constant by isothermal titration calorimetry
T1 sequence (Q9H7B4 whole entry): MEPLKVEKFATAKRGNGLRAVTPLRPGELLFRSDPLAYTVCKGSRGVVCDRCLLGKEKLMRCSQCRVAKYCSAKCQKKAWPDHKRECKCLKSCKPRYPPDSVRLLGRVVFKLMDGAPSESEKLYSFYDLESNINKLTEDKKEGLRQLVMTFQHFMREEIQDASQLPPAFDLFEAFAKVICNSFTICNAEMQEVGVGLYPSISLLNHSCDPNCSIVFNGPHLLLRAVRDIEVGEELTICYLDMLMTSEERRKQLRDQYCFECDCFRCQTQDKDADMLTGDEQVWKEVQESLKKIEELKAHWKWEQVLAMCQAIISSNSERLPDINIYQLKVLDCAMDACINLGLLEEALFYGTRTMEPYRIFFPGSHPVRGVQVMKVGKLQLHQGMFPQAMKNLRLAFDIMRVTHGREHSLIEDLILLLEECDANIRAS
Procedure, shortened: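 Syringe held compound at 0.3 mM in 20 mM HEPES pH 7.4, 150 mM NaCl, 0.005% Tween 20, 2.5% DMSO; eight 4 µL injections at 180 s intervals into SMYD3.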

[3] = molecular target: T1, Histone-lysine N-methyltransferase SMYD3; test: Binding affinity to biotinylated SMYD3 (unknown origin) assessed as dissociation constant using S-adenosyl-l-methionine as substrate by surface plasmon resonance analysis
Procedure, shortened: (§1)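 Biotinylated SMYD3 (aa 1–428) captured (~4700 RU) on streptavidin chip, empty reference flow cell; 25 °C; running buffer 20 mM HEPES pH 7.4, 150 mM NaCl, 3 mM EDTA, 0.05% Tween-20, 2% DMSO, plus 50 µM SAM. Single-cycle kinetics, five concentrations 25–2000 nM, 60 s contact, 300 s dissociation, 30 µL/min; triplicate.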

[4] = molecular target: T2, Histone-lysine N-methyltransferase SMYD3 (Homo sapiens) (UniProt Q9H7B4); test: Binding affinity to biotinylated SMYD3 (unknown origin) assessed as dissociation rate constant (Koff) using S-adenosyl-l-methionine as substrate by surface plasmon resonance analysis; procedure, shortened: as §1
T2 sequence (whole entry): T1 sequence (Q9H7B4 whole entry)

[5] = molecular target: T1, Histone-lysine N-methyltransferase SMYD3; test: Binding affinity to recombinant human SMYD3 expressed in Escherichia coli at varying 3H SAM substrate concentration of upto 3.5 uM with 10 fold Km concentration by scintillation proximity assay
Procedure, shortened: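 SPA, 10 nM SMYD3 methylating biotinylated MAP3K2 249–273 peptide with 3H-SAM in 20 mM Tris pH 9, 2.5 mM DTT, 0.01% Triton X-100; 40 min, 23 °C, GuHCl quench.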

[6] = molecular target: T2, Histone-lysine N-methyltransferase SMYD3 (Homo sapiens); test: Inhibition of SMYD3 (unknown origin)
Procedure, shortened: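 Recombinant human SMYD3 (aa 1–428, E. coli-expressed, His tag removed by TEV) at 10 nM. Reaction with 335 nM ³H-SAM and 15 µM biotinylated MAP3K2(249–273) peptide in 20 mM Tris pH 9, 2.5 mM DTT, 0.01% Triton X-100, 40 min at 23 °C. GuHCl quench, then SPA count of incorporated radioactivity. Quadruplicates normalized to DMSO and no-enzyme controls; IC50 from four-parameter logistic fit.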

[7] = molecular target: DNA (cytosine-5)-methyltransferase 1 (Homo sapiens) (UniProt P26358); test: Inhibition of DNMT1 (unknown origin)
[8] = molecular target: DNMT3A2/3L complex (Homo sapiens) (UniProt Q9Y6K1+Q9UJW3); test: Inhibition of DNMT3A/DNMT3L (unknown origin); format: protein-complex assay
[9] = molecular target: Histone-lysine N-methyltransferase, H3 lysine-79 specific (Homo sapiens) (UniProt Q8TEK3); test: Inhibition of DOT1L (unknown origin)
[10] = organism: Homo sapiens; test: Inhibition of GLP (unknown origin)
[11] = molecular target: Histone-lysine N-methyltransferase 2C (Homo sapiens) (UniProt Q8NEZ4); test: Inhibition of MLL3 (unknown origin)
[12] = molecular target: Histone-lysine N-methyltransferase, H3 lysine-36 specific (Homo sapiens) (UniProt Q96L73); test: Inhibition of NSD1 (unknown origin)
[13] = molecular target: Histone-lysine N-methyltransferase NSD3 (Homo sapiens) (UniProt Q9BZ95); test: Inhibition of NSD3 (unknown origin)
[14] = molecular target: Protein arginine N-methyltransferase 1 (Homo sapiens) (UniProt Q99873); test: Inhibition of PRMT1 (unknown origin)
[15] = molecular target: Protein arginine N-methyltransferase 8 (Homo sapiens) (UniProt Q9NR22); test: Inhibition of PRMT8 (unknown origin)
[16] = molecular target: Histone-lysine N-methyltransferase SETD7 (Homo sapiens) (UniProt Q8WTS6); test: Inhibition of SETD7 (unknown origin)
[17] = molecular target: N-lysine methyltransferase KMT5A (Homo sapiens) (UniProt Q9NQR1); test: Inhibition of SETD8 (unknown origin)
[18] = molecular target: N-lysine methyltransferase SMYD2 (Homo sapiens) (UniProt Q9NRG4); test: Inhibition of SMYD2 (unknown origin)
[19] = molecular target: Histone-lysine N-methyltransferase SUV39H1 (Homo sapiens) (UniProt O43463); test: Inhibition of SUV39H1 (unknown origin)
[20] = molecular target: Histone-lysine N-methyltransferase SUV39H2 (Homo sapiens) (UniProt Q9H5I1); test: Inhibition of SUV39H2 (unknown origin)
[21] = molecular target: Aurora kinase A (Homo sapiens, UniProt O14965); test: Inhibition of Aurora A (unknown origin) by HTRF assay
[22] = molecular target: Casein kinase I isoform alpha (Homo sapiens, UniProt P48729); test: Inhibition of CSNK1A1 (unknown origin)
[23] = molecular target: Interleukin-1 receptor-associated kinase 1 (Homo sapiens, UniProt P51617); test: Inhibition of IRAK1 (unknown origin) in presence of ATP
[24] = molecular target: Vascular endothelial growth factor receptor 2 (Homo sapiens, UniProt P35968); test: Inhibition of KDR (unknown origin) by HTRF assay
[25] = molecular target: NUAK family SNF1-like kinase 1 (Homo sapiens, UniProt O60285); test: Inhibition of NUAK1 (unknown origin) in presence of ATP
[26] = molecular target: Ribosomal protein S6 kinase alpha-6 (Homo sapiens, UniProt Q9UK32); test: Inhibition of RSK4 (unknown origin)
[27] = tested on: COLO-679; test: Antiproliferative activity against human COLO-679 cells assessed as inhibition of cell viability measured for 3 to 5 days by alamar blue staining based assay; format: functional
[28] = tested on: Hs746T; test: Antiproliferative activity against human Hs746T cells assessed as inhibition of cell viability measured for 3 to 5 days by alamar blue staining based assay; format: functional
[29] = tested on: MDA-MB-231; test: Antiproliferative activity against human MDA-MB-231 cells assessed as inhibition of cell viability measured for 3 to 5 days by alamar blue staining based assay; format: functional
[30] = tested on: SUD4; test: Antiproliferative activity against human SU-DHL-4 cells assessed as inhibition of cell viability measured for 3 to 5 days by alamar blue staining based assay; format: functional

DNA (cytosine-5)-methyltransferase 1 (Homo sapiens), sequence (P26358 whole entry): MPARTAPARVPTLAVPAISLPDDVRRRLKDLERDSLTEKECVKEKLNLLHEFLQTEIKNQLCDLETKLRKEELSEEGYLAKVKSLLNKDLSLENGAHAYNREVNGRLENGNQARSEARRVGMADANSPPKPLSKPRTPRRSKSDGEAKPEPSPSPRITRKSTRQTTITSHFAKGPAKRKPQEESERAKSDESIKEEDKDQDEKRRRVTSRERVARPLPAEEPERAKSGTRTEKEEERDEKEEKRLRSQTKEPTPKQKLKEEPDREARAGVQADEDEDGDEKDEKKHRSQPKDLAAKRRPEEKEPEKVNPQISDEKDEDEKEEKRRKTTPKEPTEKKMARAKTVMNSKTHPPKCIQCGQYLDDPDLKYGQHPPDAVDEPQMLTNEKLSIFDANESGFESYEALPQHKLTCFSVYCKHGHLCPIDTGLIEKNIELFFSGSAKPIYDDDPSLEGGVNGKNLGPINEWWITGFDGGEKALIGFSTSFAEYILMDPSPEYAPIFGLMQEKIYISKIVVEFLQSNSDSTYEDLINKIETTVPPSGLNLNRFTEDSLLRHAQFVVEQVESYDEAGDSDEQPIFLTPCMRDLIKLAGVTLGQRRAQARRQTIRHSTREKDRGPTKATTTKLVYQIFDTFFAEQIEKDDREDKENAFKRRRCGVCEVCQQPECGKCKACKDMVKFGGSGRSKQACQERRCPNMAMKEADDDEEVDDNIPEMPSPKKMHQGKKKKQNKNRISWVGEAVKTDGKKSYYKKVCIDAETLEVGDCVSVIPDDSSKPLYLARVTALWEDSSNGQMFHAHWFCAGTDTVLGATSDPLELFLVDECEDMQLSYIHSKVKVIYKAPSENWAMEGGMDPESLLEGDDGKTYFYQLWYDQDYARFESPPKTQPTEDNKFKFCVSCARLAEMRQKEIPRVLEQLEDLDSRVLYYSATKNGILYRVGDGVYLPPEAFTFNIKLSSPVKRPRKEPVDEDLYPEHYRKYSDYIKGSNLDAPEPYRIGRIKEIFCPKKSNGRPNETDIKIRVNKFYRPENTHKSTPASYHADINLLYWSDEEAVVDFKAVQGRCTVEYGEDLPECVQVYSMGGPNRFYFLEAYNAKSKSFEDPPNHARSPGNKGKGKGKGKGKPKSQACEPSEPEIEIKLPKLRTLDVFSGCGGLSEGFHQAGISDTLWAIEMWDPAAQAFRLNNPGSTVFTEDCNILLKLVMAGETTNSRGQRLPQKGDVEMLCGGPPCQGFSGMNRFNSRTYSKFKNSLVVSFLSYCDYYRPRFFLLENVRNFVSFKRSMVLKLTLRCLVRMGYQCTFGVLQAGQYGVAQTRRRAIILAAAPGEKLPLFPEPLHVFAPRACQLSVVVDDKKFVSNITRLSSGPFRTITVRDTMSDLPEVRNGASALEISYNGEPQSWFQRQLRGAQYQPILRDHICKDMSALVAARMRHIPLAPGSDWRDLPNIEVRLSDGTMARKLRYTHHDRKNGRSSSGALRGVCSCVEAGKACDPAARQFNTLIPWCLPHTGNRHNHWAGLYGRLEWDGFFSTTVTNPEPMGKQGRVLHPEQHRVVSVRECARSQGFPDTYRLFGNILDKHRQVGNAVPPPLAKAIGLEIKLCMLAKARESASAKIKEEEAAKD
Ribosomal protein S6 kinase alpha-6, sequence (Q9UK32 whole entry): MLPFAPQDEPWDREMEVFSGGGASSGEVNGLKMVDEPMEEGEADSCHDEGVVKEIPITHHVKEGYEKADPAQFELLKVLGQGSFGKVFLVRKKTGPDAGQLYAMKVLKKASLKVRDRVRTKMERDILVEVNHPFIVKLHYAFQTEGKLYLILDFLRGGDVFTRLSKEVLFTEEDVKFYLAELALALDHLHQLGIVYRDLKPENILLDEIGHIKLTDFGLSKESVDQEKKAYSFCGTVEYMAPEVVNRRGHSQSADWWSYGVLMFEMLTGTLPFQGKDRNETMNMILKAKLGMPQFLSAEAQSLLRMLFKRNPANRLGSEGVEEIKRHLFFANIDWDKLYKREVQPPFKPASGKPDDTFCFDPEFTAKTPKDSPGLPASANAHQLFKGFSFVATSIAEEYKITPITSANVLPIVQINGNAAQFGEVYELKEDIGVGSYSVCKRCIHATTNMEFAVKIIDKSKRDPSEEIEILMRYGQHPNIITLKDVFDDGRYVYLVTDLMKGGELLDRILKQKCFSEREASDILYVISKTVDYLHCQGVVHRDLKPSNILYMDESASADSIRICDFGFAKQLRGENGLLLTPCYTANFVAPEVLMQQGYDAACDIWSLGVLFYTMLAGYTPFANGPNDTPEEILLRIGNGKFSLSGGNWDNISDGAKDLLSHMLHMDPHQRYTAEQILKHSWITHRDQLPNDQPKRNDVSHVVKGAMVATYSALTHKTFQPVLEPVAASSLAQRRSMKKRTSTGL
Histone-lysine N-methyltransferase SUV39H2 (Homo sapiens), sequence (Q9H5I1 whole entry): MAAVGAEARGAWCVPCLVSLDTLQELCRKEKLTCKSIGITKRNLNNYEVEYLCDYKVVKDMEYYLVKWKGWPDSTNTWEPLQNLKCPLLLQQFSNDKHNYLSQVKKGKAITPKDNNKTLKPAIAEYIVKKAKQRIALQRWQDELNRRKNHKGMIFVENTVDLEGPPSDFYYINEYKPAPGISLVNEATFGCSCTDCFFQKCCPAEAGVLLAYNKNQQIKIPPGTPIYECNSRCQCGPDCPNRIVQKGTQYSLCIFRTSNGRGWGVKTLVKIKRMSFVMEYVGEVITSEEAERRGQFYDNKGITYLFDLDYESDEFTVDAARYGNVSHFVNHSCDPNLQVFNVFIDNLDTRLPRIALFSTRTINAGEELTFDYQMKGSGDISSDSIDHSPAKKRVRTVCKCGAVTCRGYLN
DNMT3A2/3L complex (Homo sapiens), sequence (Q9UJW3 whole entry, looked up): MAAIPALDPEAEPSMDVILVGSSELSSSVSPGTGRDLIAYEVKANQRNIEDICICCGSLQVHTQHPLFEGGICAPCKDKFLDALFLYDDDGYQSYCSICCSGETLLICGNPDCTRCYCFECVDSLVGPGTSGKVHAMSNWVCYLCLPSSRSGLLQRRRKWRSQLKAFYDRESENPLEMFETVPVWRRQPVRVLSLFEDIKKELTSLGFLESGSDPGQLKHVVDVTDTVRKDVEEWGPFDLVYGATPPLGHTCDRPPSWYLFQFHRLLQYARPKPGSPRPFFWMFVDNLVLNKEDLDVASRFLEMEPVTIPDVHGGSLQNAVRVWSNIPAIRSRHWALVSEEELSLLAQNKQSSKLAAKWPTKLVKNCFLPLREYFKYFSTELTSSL
DNMT3A2/3L complex (Homo sapiens), sequence (Q9Y6K1 whole entry, looked up): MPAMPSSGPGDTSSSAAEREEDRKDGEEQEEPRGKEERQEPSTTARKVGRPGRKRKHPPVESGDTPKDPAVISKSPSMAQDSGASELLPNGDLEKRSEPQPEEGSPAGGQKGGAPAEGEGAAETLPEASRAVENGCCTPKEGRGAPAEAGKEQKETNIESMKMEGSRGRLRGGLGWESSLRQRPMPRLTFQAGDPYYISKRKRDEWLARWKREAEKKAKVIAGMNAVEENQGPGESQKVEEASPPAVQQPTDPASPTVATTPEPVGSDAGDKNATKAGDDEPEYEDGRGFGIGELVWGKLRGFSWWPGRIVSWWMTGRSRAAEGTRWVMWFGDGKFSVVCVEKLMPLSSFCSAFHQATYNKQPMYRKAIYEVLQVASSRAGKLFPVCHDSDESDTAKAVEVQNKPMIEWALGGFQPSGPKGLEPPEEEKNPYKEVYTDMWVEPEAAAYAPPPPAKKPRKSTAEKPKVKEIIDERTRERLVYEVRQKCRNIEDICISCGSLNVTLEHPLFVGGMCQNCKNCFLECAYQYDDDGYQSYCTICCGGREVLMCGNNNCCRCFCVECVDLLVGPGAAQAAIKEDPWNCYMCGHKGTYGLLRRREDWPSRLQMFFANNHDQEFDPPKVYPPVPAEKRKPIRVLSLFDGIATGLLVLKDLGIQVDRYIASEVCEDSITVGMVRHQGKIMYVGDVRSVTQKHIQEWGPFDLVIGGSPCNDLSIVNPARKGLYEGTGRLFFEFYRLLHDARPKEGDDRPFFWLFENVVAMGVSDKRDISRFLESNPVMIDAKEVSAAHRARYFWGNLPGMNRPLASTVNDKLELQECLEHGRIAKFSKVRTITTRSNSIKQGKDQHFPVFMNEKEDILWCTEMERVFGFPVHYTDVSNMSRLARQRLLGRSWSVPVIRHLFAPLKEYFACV
NUAK family SNF1-like kinase 1, sequence (O60285 whole entry): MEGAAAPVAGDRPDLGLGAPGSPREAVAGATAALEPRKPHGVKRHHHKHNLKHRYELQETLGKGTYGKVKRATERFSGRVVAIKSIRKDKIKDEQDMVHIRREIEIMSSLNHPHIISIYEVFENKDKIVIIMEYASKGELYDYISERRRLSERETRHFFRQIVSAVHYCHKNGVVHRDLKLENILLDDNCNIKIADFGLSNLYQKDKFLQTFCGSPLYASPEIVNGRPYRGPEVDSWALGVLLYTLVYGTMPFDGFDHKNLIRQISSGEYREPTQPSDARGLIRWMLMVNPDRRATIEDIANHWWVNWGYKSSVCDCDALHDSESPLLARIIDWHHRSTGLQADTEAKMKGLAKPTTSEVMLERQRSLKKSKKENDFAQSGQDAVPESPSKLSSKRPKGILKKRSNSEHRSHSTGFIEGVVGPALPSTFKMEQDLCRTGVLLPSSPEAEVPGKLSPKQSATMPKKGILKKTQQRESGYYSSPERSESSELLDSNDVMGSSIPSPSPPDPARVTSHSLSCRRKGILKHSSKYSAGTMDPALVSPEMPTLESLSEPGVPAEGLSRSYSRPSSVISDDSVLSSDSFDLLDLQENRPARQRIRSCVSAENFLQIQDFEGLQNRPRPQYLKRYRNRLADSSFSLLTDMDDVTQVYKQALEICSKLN
Casein kinase I isoform alpha, sequence (P48729 whole entry, canonical isoform): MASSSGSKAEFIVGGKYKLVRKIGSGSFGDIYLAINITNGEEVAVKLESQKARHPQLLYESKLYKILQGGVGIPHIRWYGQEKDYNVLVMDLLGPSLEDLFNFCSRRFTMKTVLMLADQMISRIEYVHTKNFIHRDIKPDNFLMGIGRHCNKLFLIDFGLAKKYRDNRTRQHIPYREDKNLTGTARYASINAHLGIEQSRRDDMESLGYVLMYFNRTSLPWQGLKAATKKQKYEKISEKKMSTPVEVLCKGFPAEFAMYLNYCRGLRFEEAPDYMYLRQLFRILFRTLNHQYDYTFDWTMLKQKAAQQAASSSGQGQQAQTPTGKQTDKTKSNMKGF

Work on `C[C@H]1CC(=O)Nc2cc(C(=O)NCCC3CC3)ccc2N1C(=O)N1CC2CC2C1` (stereo not given in full) yielded a solubility kinetic [1] of 363 µg/mL (≈ 915 µM), a Kd [2] of 133 nM and a Kd [3] of 97 nM. For the same molecule, the Kdiss [4] was 3 10^-2/s, the IC50 [5] was “Not Active” and the inhibition [6] was “Active”. For the same molecule, the inhibition [7] was “inactive”, the inhibition [8] was “inactive” and the inhibition [9] was “inactive”. For the same molecule, the inhibition [10] was “inactive”, the inhibition [11] was “inactive” and the inhibition [12] was “inactive”. The inhibition [13] was “inactive”, the inhibition [14] was “inactive” and the inhibition [15] was “inactive”. For the same molecule, the inhibition [16] was “inactive”, the inhibition [17] was “inactive” and the inhibition [18] was “inactive”. For the same molecule, the inhibition [19] was “inactive”, the inhibition [20] was “inactive” and the IC50 [21] was greater than 20 µM. It also gave an IC50 [22] greater than 20 µM, an IC50 [23] greater than 20 µM and an IC50 [24] greater than 20 µM. It also gave an IC50 [25] greater than 20 µM, an IC50 [26] greater than 20 µM and an IC50 [27] greater than 10 µM. The IC50 [28] was greater than 10 µM, the IC50 [29] was greater than 10 µM and the IC50 [30] was greater than 10 µM.
